For assay [1], the system named is MDA-MB-231. The assay is described as follows: Cell cycle arrest in estrogen receptor deficient human MDA-MB-231 cells assessed as accumulation at G1 phase at 10 nM after 72 hrs using propidium iodide staining by flow cytometry relative to control. In kind it is functional. The essentials:
(§1)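 MDA-MB-231 cells in DMEM with 10% FBS and 2 mM L-glutamine, seeded at 18 × 10⁴ cells/mL. Exposed to test agent at the stated final concentration, or to 1% (v/v) ethanol vehicle, for 24, 48 or 72 h. Harvested by scraping and centrifugation, then RNase A treatment and propidium iodide DNA staining for at least 30 min at 37 °C. 10,000 cells per sample read at 488 nm by flow cytometry; mean ± SD of three experiments.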

In assay [2] the test system is MDA-MB-231. Briefly: Cell cycle arrest in estrogen receptor deficient human MDA-MB-231 cells assessed as accumulation at G2/M phase at 10 uM after 24 hrs using propidium iodide staining by flow cytometry relative to control. In kind it is functional. The essentials:
as §1

Take `COc1ccc(C2CC(=O)N2c2cc(OC)c(OC)c(OC)c2)cc1O` (configuration not stated): the values for the Activity in the assay on MDA-MB-231 [1] and in the assay on MDA-MB-231 [2] were 48.24% and 55.36%, respectively.
